High-throughput results (PubChem BioAssay)
CAL PDZ FP-1 – CAL PDZ peptide-binding inhibitors, primary screen, biochemical, fluorescence polarization, Cer-tagged CAL PDZ, HTS; purified CAL PDZ, TMR-peptide fluorescence polarization, 1 h; actives 0.02% (n = 330,000); AID 504414, 2011; inhibition, % at 20 µM;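 active = highest replicate inhibition of at least 40%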
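System: tagged CAL PDZ domain. Schedule: 1 h room-temperature incubation prior to read. Signal: fluorescence polarization (mP). Measure: percent inhibition from loss of millipolarization.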
ARNT-TACC3 inh – disruptors of ARNT/TACC3 protein interaction, primary screen, biochemical, AlphaScreen, single concentration; AlphaScreen His-ARNT PAS-B/GST-TACC3 binding, luminescence; TACC3 fragment carries E629A point mutation; inhibition, % at 9.99 µM; actives 0.66% (n = 390,000); AID 623870, 2012;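 active = mean inhibition of replicates at least 50% and at least half of replicates each reaching 50%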
CAL PDZ FP-2 – untagged CAL PDZ binding inhibitors, primary screen, biochemical, fluorescence polarization, HTS; purified CAL PDZ, TMR-peptide fluorescence polarization, 1 h; Golgi-associated PDZ and coiled-coil motif-containing protein (Homo sapiens), Q9HD26; actives 0.92% (n = 300,000); inhibition, % at 24.9 µM;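 active = mean inhibition of at least 30% with at least half of replicates also reaching 30%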
CaV13 ICDI inh – Disruptors of the CACNA1D IQ motif to Ca2+-dependent inactivation inhibitor domain association, primary screening, Förster resonance energy transfer in intact living …; HEK cells, CFP/YFP FRET ICDI-IQ, plate reader, 10 min; percent FRET-ratio fall versus neutral wells; inhibition, % at 12.3 µM; actives 0.098% (n = 340,000);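 active = mean replicate inhibition of at least 30% and at least 1% of replicates passing that level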
A number is an active result; . = inactive; / = no result shown; + = active, no number. A selection: hits, their analogues and other compounds. The true share with any hit is near 1.2%.

SMILES | CAL PDZ FP-1 | ARNT-TACC3 inh | CAL PDZ FP-2 | CaV13 ICDI inh
O=C(c1cc(-c2ccccc2)on1)N1CCN(c2ccccc2)CC1 | . | . | . | /
COc1ccc(C(C)NC(=O)c2ccc(Cl)cc2)cc1OC (stereo not drawn) | . | . | . | .
CN(C)c1ccc2c(c1)[C@H]1C[C@H](CC(=O)N3CCc4ccccc4C3)O[C@@H](CO)[C@H]1O2 | / | . | / | /
O=C(C[C@H]1C[C@@H]2c3cc(NC(=O)Nc4ccccc4)ccc3O[C@@H]2[C@H](CO)O1)NCc1cccnc1 | / | . | / | /
CC1(C)CC(=O)C(C=Nc2cccnc2/N=C/C2=C(O)CC(C)(C)CC2=O)=C(O)C1 | . | . | . | 129.4
COC(=O)c1cc(S(=O)(=O)N2CCCC(C)C2)c[nH]1 (stereo not drawn) | . | . | 78.2 | .
CC(CN1CCN(C)CC1)OC(=O)c1cccc(Cl)c1 (stereo not drawn) | / | . | 157 | .
COc1cccc2cc(-c3ccnc(N)n3)oc12 | . | . | 77 | .
CN1/C(=C/C(=S)NC(=O)C2(C)CC2(Cl)Cl)C(C)(C)c2ccccc21 (stereo not drawn) | . | 48 | / | .
COc1cccc(C#Cc2cnc3c(c2)C(=O)N([C@H](C)CO)C[C@H](C)[C@@H](CN(C)C(=O)C2CCOCC2)O3)c1 | / | . | / | /
CO[C@@H]1CN(C)C(=O)c2ccc(NC(=O)C3CCCC3)cc2OC[C@H](C)N(C(C)=O)C[C@@H]1C | / | . | / | /
N=c1c2c(ncn1CCCO)Oc1cc(O)ccc1C2c1ccccc1 (stereo not drawn) | . | . | 39 | .
CCOC(=O)C1CCCN(C(c2ccccn2)c2c(C)[nH]c3ccccc23)C1 (stereo not drawn) | . | . | 119.3 | .
Cc1noc(C)c1NC(=O)N[C@@H]1CC[C@H](CC(=O)NCCCN(C)C)O[C@H]1CO | / | . | / | /
C[C@H]1CN([C@@H](C)CO)C(=O)c2cc(C3=CCCC3)cnc2O[C@@H]1CN(C)Cc1cccc(F)c1 | / | . | / | /
O=C(Nc1ccccc1N1CCOCC1)c1cccnc1 | . | . | 85 | .
CN1CCN(c2nc3c(c(=O)[nH]c(=O)n3C)n2Cc2ccccc2F)CC1 | . | . | 51 | /
CCN1c2ccccc2N(C)C1(C)c1ccccc1 (stereo not drawn) | . | 64 | . | /
C[C@H](CO)N1C[C@H](C)[C@H](CN(C)Cc2ccccn2)Oc2ncc(C#CCN(C)C)cc2C1=O | / | . | / | /
COc1ccc(OCC(=O)NCCCn2ccnc2)cc1 | . | . | . | .
CC(C)CC#Cc1cnc2c(c1)C(=O)N([C@@H](C)CO)C[C@@H](C)[C@H](CN(C)C(=O)Cc1cccnc1)O2 | / | . | / | /
C[C@@H]1CCCCO[C@H](CN(C)S(=O)(=O)c2ccc(F)cc2)[C@@H](C)CN([C@@H](C)CO)C(=O)c2cc(NC(=O)Nc3ccccc3)ccc2O1 | / | . | / | /
Cc1c(C(=O)NCc2ccc3c(c2)OCCO3)sc(=O)n1Cc1ccccc1C(F)(F)F | / | / | / | .
CCOC(=O)C1CCN(c2ccc(-c3cccs3)nn2)CC1 | / | . | 93.2 | .
CCOc1ccc(N2CC(C(=O)Nc3cccc(S(=O)(=O)NC4=NCCC4)c3)CC2=O)cc1 (stereo not drawn) | . | . | 44.9 | .
SMILES | CAL PDZ FP-1 | ARNT-TACC3 inh | CAL PDZ FP-2 | CaV13 ICDI inh
O=C(CN1C(=O)c2ccccc2C1=O)OCC(=O)c1ccc(F)cc1 | . | . | . | .
CCN(CC)c1ccc(/C=N/NC(=O)c2ccco2)c(O)c1 | . | 74 | . | .
CCC(=O)N1C[C@@H](C)[C@H](OC)CN(C)C(=O)c2cc(NS(=O)(=O)CC)ccc2OC[C@@H]1C | / | . | / | /
CNC[C@H]1Oc2c(NC(=O)Nc3ccc(F)cc3)cccc2C(=O)N([C@H](C)CO)C[C@H]1C | / | . | / | /
Cc1ccsc1/C=N/Nc1nc(=O)[nH]nc1C | . | 63.7 | / | .
CN(C)C(=O)C[C@@H]1C[C@H]2c3cc(NC(=O)c4ccc5c(c4)OCO5)ccc3O[C@H]2[C@@H](CO)O1 | / | . | / | /
CN(C)CCCNC(=O)C[C@H]1C=C[C@@H](NS(=O)(=O)c2ccccc2)[C@H](CO)O1 | / | . | / | /
CCOc1ccccc1N=Nc1c(C)[nH]n(C(N)=S)c1=O | / | . | 37.3 | .
OC(CNCc1ccc2c(c1)OCO2)COc1ccc(F)cc1 (stereo not drawn) | . | . | . | .
CC(=O)OCC(=O)N1N=C(c2ccc3ccccc3c2)CC1c1ccccc1 (stereo not drawn) | . | / | . | .
CCNC(=S)NNC(=O)CC(C)C | . | . | 36 | .
CC(=O)c1cccc(CN2CCN(CC=C(C)C)C(CCO)C2)c1 (stereo not drawn) | / | . | 51 | .
CCC(C)c1ccccc1NC(=O)c1cc2cccc([N+](=O)[O-])c2[nH]1 (stereo not drawn) | / | / | / | .
O=C(NCC1CC1)[C@H]1[C@H](CO)[C@H]2Cn3c(ccc(-c4cncnc4)c3=O)[C@H]2N1C(=O)NC1CCCC1 | / | . | / | /
COc1ccc(C[C@H]2CN3C(=NC[C@@H]3Cc3ccccc3)N2CCNC(=O)CCC2CCCCC2)cc1 | . | . | . | 65
COCCCNC(=S)NNC(=O)c1ccc(C(C)(C)C)cc1 | . | . | . | .
Cn1c(=O)c([N+](=O)[O-])c(NCC2CCCO2)c2ccccc21 (stereo not drawn) | . | . | 72.6 | .
O=C(Nc1ccc(F)cc1)N1C[C@H]2[C@@H](c3ccccc31)[C@H](CO)N2C(=O)Cc1ccncc1 | / | . | / | /
COc1ccc(CN(C)C[C@H]2Oc3ccc(NC(=O)Nc4c(C)noc4C)cc3CC(=O)N([C@H](C)CO)C[C@H]2C)cc1 | / | . | / | /
Cc1ccc(S(=O)(=O)N2CCOCC2)cc1NC(=O)CNCc1ccccc1Cl | . | . | . | .
CCCc1cn(CC[C@@H]2CC[C@H](NC(=O)Nc3ccccc3F)[C@@H](CO)O2)nn1 | / | . | / | /
Cc1ccccc1NC(=S)c1nc2ccccc2[nH]1 | . | 48.8 | . | .
O=c1c2[nH]c3ccc(Br)cc3c2ncn1CCCn1ccnc1 | . | 79 | . | .
COCCN=c1scc(-c2ccc3c(c2)NC(=O)CO3)n1/N=C(\C)c1ccc(O)cc1 | . | . | . | .
Cc1cc(C)c(S(=O)(=O)NCC23C=CC(O2)C2C(=O)N(c4ccccc4)C(=O)C23)c(C)c1 (stereo not drawn) | . | . | 43 | .
Cc1ccc(CNS(=O)(=O)c2ccc3c(c2)CCN3C(=O)CCCC(=O)O)cc1 | . | . | 34.3 | .
COc1ccccc1NC(=O)c1cccc(N2C(=O)C3C4C=CC(C4)C3C2=O)c1 (stereo not drawn) | . | . | 50.3 | .
